Measurements published in BindingDB's records for doi:10.1021/acs.jmedchem.0c01126 (The University of Tokyo, 2020).

How the values were obtained:
[1] = target: Probable G-protein coupled receptor 34 (Mus musculus, UniProt Q9R1K6); experiment: Agonist activity at mouse GPR34 expressed in HEK293 cells co-transfected with AP-TGFalpha/Galphaq/i1 assessed as induction of ectodomain shedding of membrane bound AP-TGFalpha after 1 hr by p-NPP substrate based microplate reader analysis
Method in brief: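 HEK293 cells transiently transfected with AP-TGFα, chimeric Gα and mouse GPR34 vectors, then treated with compound. Empty-vector cells (AP-TGFα plus chimeric Gα) served as background. Receptor-specific AP-TGFα release was taken after subtracting that background, and concentration-response curves gave EC50 and Emax. Mean and SEM of 3−8 independent experiments.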

[2] = target: Putative P2Y purinoceptor 10 (Mus musculus, UniProt Q8BFU7); experiment: Agonist activity at mouse P2Y10 expressed in HEK293 cells co-transfected with AP-TGFalpha/Galphaq/i1 assessed as induction of ectodomain shedding of membrane bound AP-TGFalpha after 1 hr by p-NPP substrate based microplate reader analysis
Sequence of Putative P2Y purinoceptor 10 (Q8BFU7 whole entry, the tested form may be a part): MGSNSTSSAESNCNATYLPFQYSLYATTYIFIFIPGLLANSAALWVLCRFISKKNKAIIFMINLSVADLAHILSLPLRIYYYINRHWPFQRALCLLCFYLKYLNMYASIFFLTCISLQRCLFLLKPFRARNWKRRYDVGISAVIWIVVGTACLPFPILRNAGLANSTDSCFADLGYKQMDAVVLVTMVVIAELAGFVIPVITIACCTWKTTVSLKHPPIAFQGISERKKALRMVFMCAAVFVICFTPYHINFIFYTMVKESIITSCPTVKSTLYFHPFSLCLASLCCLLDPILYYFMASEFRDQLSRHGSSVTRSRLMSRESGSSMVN
Method in brief: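 Run the same way as the GPR34 shedding assay, but with a mouse P2Y10 expression vector in HEK293 cells alongside AP-TGFα and chimeric Gα. Receptor-specific AP-TGFα release was found by subtracting the empty-vector background. EC50 and Emax came from concentration-response curves. Mean and SEM of 3−8 independent experiments.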

[3] = target: G protein-coupled receptor 34a (Danio rerio, UniProt Q6XCC7); experiment: Agonist activity at zebrafish GPR34 type a expressed in HEK293 cells co-transfected with AP-TGFalpha/Galphaq/i1 assessed as induction of ectodomain shedding of membrane bound AP-TGFalpha after 1 hr by p-NPP substrate based microplate reader analysis
Sequence of G protein-coupled receptor 34a (Q6XCC7 1-389): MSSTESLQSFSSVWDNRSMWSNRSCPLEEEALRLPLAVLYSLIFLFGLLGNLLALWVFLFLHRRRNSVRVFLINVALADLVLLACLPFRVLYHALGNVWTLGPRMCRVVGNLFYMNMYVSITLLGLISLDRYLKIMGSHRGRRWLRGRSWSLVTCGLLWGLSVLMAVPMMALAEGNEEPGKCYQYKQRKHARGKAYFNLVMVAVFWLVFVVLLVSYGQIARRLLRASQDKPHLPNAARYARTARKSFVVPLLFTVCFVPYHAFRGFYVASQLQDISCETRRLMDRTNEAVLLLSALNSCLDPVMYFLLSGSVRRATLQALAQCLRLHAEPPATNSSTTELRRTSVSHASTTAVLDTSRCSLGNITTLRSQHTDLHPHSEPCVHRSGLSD

Sequence of Probable G-protein coupled receptor 34 (Q9R1K6 whole entry, the tested form may be a part): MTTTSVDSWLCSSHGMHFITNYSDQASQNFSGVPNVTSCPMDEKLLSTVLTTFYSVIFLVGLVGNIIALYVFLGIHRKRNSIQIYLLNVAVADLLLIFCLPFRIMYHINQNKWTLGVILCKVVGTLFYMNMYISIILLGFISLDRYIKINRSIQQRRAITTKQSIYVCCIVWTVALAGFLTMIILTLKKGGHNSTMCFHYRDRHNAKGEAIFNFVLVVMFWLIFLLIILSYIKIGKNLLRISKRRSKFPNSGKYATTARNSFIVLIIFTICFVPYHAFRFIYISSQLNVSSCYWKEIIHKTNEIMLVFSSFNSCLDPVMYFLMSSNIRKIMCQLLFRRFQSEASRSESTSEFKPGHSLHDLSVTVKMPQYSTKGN

Row | EC50 [1] [µM] | EC50 [2] [µM] | EC50 [3] [µM] | Structure (SMILES)
1 | > 3.16 | – | – | CCCCCCCCCCCOc1ccccc1CCC(=O)O[C@H]1CCOC[C@H]1OP(=O)(O)OC[C@H](N)C(=O)O
2 | – | > 3.16 | – | CCCCCCCC/C=C\CCCCCCCC(=O)OC[C@H](COC)OP(=O)(O)OC[C@H](N)C(=O)O
3 | > 3.16 | – | – | CCCCCCCC/C=C\CCCCCCCC(=O)O[C@@H](C)COP(=O)(O)OC[C@H](N)C(=O)O
4 | – | > 3.16 | – | CCCCCCCC/C=C\CCCCCCCC(=O)OC[C@@H](COCC)OP(=O)(O)OC[C@H](N)C(=O)O
5 | – | > 3.16 | – | CCCCCCCC/C=C\CCCCCCCC(=O)OC[C@@H](COCCC)OP(=O)(O)OC[C@H](N)C(=O)O
6 | – | > 3.16 | – | CCCCCCCC/C=C\CCCCCCCC(=O)OC[C@@H](COC)OP(=O)(O)OC[C@H](N)C(=O)O
7 | > 3.16 | – | – | CCCCCCCCCCCOc1ccccc1CCC(=O)O[C@H]1COCC[C@@H]1OP(=O)(O)OC[C@H](N)C(=O)O
8 | – | > 3.16 | – | COC[C@H](COC(=O)CCc1ccccc1OCc1cccc(Oc2ccccc2)c1)OP(=O)(O)OC[C@H](N)C(=O)O
9 | > 3.16 | – | – | CCCCCCCC/C=C\CCCCCCCC(=O)OCCOP(=O)(O)OC[C@H](N)C(=O)O
10 | – | > 3.16 | > 3.16 | CCOC[C@H](COC(=O)CCc1ccccc1OCc1cccc(Oc2ccccc2)c1)OP(=O)(O)OC[C@H](N)C(=O)O
